Experimental data collected from several papers.
Protocols differ between the studies behind these lines.
Target: Serine/threonine-protein kinase 4 (STK4, Homo sapiens, UniProt Q13043)
Residues used in one study (Q13043 1-487): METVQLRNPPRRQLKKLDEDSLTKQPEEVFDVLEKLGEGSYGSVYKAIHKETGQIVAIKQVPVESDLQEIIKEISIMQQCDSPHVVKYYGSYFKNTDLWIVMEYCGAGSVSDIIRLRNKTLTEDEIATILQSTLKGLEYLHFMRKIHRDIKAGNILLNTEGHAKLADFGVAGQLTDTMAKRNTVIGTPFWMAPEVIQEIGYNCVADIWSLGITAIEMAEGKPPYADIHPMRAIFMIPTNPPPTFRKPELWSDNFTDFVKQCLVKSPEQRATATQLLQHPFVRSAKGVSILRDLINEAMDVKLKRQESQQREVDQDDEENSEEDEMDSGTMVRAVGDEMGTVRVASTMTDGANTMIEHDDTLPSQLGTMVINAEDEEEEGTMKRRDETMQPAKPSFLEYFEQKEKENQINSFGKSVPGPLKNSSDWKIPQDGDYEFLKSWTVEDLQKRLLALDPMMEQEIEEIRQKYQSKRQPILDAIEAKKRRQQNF

Structure (SMILES) | assay | setting | measurement | result
Cc1nn(C)cc1-c1nc2c(N3CCN(Cc4ccc(Cl)cc4)CC3)c(Cl)cnc2[nH]1 | binding, competition with immobilised ligand | 1 µM | remaining binding | 100%
O=c1[nH]c2ccccc2n1C1CCN(Cc2ccc(-c3[nH]c4cc5ncnc5cc4nc3-c3ccccc3)cc2)CC1 | cell-free assay | 0.5 µM | remaining signal | 95.2%
COc1ncccc1-c1cnn2ccc(N3CCN(C(=O)OC(C)C)CC3)nc12 | binding, competition with immobilised ligand | 1 µM | remaining binding | 40%
C#Cc1n[nH]c2c(-c3cn(C(C)c4ccccn4)c(=O)[nH]c3=O)cc(F)cc12 (stereo not drawn) | enzyme activity, inhibitor | 1 µM | inhibition | 3.7%
Cn1cc(-c2cc(F)cc(N3CCn4c(cc5c4CCCC5)C3=O)c2CO)cc(Nc2ccc(N3CCN(C4COC4)CC3)cn2)c1=O | enzyme activity, inhibitor | 0.1 µM | inhibition | 13%
C#Cc1n[nH]c2c(-c3cn([C@@H](C)c4ccccc4)c(=O)[nH]c3=O)cc(F)cc12 | enzyme activity, inhibitor | 0.1 µM | inhibition | -0.9%
Cn1cc(-c2cccc(N3CCc4c(sc5c4CC(C)(C)C5)C3=O)c2CO)cc(Nc2ccncn2)c1=O | enzyme activity, inhibitor | 1 µM | inhibition | -4%
Nc1ncc(-c2nc(N3CCOCC3)nc(N3CCOCC3)n2)c(C(F)F)n1 | binding, competition with immobilised ligand | 10 µM | remaining binding | 86%
Clc1cccc(-c2c[nH]c3nccc(N4CCOCC4)c23)c1 | thermal stability, DSF | 20 µM | ΔTm | > 8 °C
CC(C)(C)c1cc(C=C(C#N)C#N)cc(Br)c1O | enzyme activity, inhibitor | 0.5 µM | remaining activity | 90.5%
NC(=O)c1cccc(-c2c[nH]c3ncnc(N4CCOCC4)c23)c1 | thermal stability, DSF | 20 µM | ΔTm | > 8 °C
Cn1cncc1[C@](O)(COc1ccc(C#N)cc1-c1ccc(OC(F)(F)F)cc1)c1ccc(C#N)cc1 | cell-free assay, competition with immobilised ligand | 1 µM | remaining binding | 86%
